Beta2AR agonist: beta2AR agonists driving receptor internalization, primary screen, cell-based, FAP fluorogen, flow cytometry. hit rate 0.43% among 340,000. response, % (no concentration beside the values). Am2.2-beta2AR cells;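 active = response above a set limit, near 3 SD of response in nonfluorescent compounds, cut at about 42% in these data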
MC4R antagonist: MC4R antagonists of cAMP signaling, primary screen, cell-based, TR-FRET, antagonist arm of biased-ligand search. AID 540295, 2011. inhibition, % at 6.5 µM. MC4R-expressing cells, MTII-stimulated cAMP, LANCE TR-FRET. Melanocortin receptor 4 (Homo sapiens), P32245. hit rate 0.48% among 360,000;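 active = inhibition above its plate's cutoff, the mean of tested wells on that plate plus 3 SD, cut at about 29% in these data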
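system = U2OS cells with stable human MC4R expression | also added = Melanotan II challenge after compound preincubation | dosing = one concentration, 6.5 µM nominal | incubation = compound 30 min, challenge 1 h, detection 1 h | measured by = TR-FRET with Eu-cAMP and labeled anti-cAMP, 671 nm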
TAAR1 agonist: human TAAR1 agonists, primary screen, Fluo-8 calcium fluorescence, CHO RD-HGA16 cells. vehicle wells 0%, saturating PEA agonist 100%. activation, % at 3 µM. hit rate 0.99% among 360,000. AID 624467, 2012;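 active = activation above the mean activation of all test compounds in the run plus 3 SD, cut at about 38% in these data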
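Assay system – CHO-derived RD-HGA16 cells with stable Gα16 and human TAAR1 · Compound dosing – one-point dosing at 3 µM (nominal) · Incubation – 17-24 h seeding, 75 min 37 °C dye, 30 min RT · Measured by – kinetic Fluo-8 calcium fluorescence · Control set – DMSO vehicle as 0%, PEA at EC100 as 100% · Repeats – single well for each compound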
HTR2A ag: mouse Htr2a agonists via beta-arrestin recruitment, primary screen, cell-based, luminescence; hit rate 0.66% among 360,000; activation, % at 7.6 µM; CHO-K1 mHTR2A beta-arrestin complementation; percent of 30 µM serotonin response; 5-hydroxytryptamine receptor 2A (Mus musculus), P35363;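 active = activation above a run cutoff, the mean activation of all tested compounds plus 3 SD, cut at about 14% in these data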
Target sequence (P35363 whole entry, looked up): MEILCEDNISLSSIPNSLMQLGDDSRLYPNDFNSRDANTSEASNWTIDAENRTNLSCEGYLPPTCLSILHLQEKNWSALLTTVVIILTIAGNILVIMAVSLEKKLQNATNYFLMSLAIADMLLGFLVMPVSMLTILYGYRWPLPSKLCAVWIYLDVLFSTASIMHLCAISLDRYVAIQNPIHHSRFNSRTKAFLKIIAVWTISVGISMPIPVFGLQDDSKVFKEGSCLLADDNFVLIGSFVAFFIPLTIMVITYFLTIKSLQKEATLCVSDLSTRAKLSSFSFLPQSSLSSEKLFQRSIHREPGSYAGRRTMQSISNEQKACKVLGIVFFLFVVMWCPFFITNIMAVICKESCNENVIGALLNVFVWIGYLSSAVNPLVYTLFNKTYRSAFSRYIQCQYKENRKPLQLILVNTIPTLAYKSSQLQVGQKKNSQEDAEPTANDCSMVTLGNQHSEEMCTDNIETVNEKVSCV
MC4R barr agon: MC4R agonists recruiting beta-arrestin, primary screen, cell-based, luminescence, agonist arm of biased-ligand search; hit rate 0.98% among 360,000; AID 540308, 2011; activation, % at 8.9 µM; U2OS MC4R beta-arrestin complementation; percent of melanotan II response, DMSO zero; Melanocortin receptor 4 (Homo sapiens), P32245;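 active = activation above a per-plate cutoff, the mean activation of sample wells on that plate plus 3 SD, cut at about 8% in these data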
TAAR1 antag: human TAAR1 antagonists, primary screen, Fluo-8 calcium fluorescence, CHO RD-HGA16 cells; antagonist; hit rate 1.5% among 360,000; Trace amine-associated receptor 1 (Homo sapiens), Q96RJ0; AID 624466, 2012; inhibition, % at 3 µM;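 active = inhibition above a per-plate cutoff, the mean inhibition of test compounds on that plate plus 3 SD, cut at about 49% in these data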
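Test system – hTAAR1-expressing CHO RD-HGA16 cells, Gα16-coupled · Also added – β-PEA at EC80 concentration, post-compound challenge · Compound – 3 µM, single point · Incubation – dye loading 75 min at 37 °C, then 30 min room temperature · Measured by – Fluo-8 intracellular calcium dye fluorescence, real-time kinetic reads · Benchmarks – vehicle and agonist controls · Replicates – singlicate, one well per test compound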
TAAR1 ag confirm: human TAAR1 agonists, retest of hits, confirmation, Fluo-8 calcium fluorescence, CHO RD-HGA16 cells. shares compounds with TAAR1 agonist. scaled: DMSO 0%, maximal phenethylamine 100%. activation, % at 3 µM. hit rate 82% among 2,400;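 active = activation above a cutoff set at the run's mean compound activation plus 3 SD, cut at about 39% in these data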
Ga16 ag counter: nonselective calcium mobilization agonists, CHO-Ga16 cells, counter-screen for hTAAR1 agonist project, cell-based, fluorescence, CHO-Ga16 parental line; hit rate 50% among 2,400; Fluo-8 calcium fluorescence; normalized to maximal ATP response, DMSO zero; activation, % at 3 µM; shares compounds with TAAR1 agonist;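 active = activation above the run cutoff, the mean activation over all tested wells plus 3 SD, cut at about 12% in these data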
TAAR1 desens: TAAR1 desensitization by agonist hits, confirmation, counter-screen for TAAR1 agonist project, cell-based, fluorescence, tachyphylaxis. inhibition, % at 3 µM. hit rate 46% among 2,400. AID 651951, 2012. shares compounds with TAAR1 agonist. CHO RD-HGA16 hTAAR1, Fluo-8 calcium, beta-PEA response inhibition;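 active = inhibition above the run cutoff, the mean inhibition of all test compounds plus 3 SD, cut at about 49% in these data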;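 also: beta-PEA stimulus applied at its EC80; loss of beta-PEA calcium signal after compound pretreatment read as receptor desensitization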
Ga16 nonsel ant: inhibition of ATP-evoked calcium response in CHO-Ga16 cells, counter-screen for TAAR1 agonist project, cell-based, fluorescence. hit rate 39% among 2,400. inhibition, % at 3 µM. shares compounds with TAAR1 agonist. AID 651952, 2012. CHO-Ga16 ATP-induced calcium, Fluo-8 fluorescence;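 active = inhibition above the plate's mean compound inhibition plus 3 SD, computed per plate, cut at about 22% in these data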
Of the large screens only hits and unclear results are named; the others gave an inactive call (follow-up assays come after a bar, where shown). A selection: hits, their analogues and other compounds. The true share with any hit is near 4.3%.

Cc1cc(C)c2c(=O)n(CC(=O)Nc3cccc(Cl)c3C)sc2n1	TAAR1 agonist 102.8, TAAR1 antag 85.5 | TAAR1 ag confirm 96.5 | Ga16 ag counter 72.3 | TAAR1 desens 88.7 | Ga16 nonsel ant 74.9
CC(CNC(=O)[C@H]1O[C@@H](n2cnc3c(=O)[nH]c(N)nc32)[C@H](O)[C@@H]1O)c1ccccc1 (some centres not stated)	TAAR1 agonist 84, TAAR1 antag 66 (no result: Beta2AR agonist, MC4R antagonist, HTR2A ag, MC4R barr agon) | TAAR1 ag confirm 94 | Ga16 ag counter inactive | TAAR1 desens 80 | Ga16 nonsel ant inactive
COc1ccc(S(=O)(=O)n2nc(OC(=O)c3ccccc3Br)cc2N)cc1	TAAR1 agonist 97 | TAAR1 ag confirm 84 | Ga16 ag counter 44 | TAAR1 desens inactive | Ga16 nonsel ant inactive
COc1ccccc1S(=O)(=O)N[C@@H]1CC[C@@H](CCn2cc(C3CC3)nn2)O[C@@H]1CO	none (no result: Beta2AR agonist, MC4R antagonist, MC4R barr agon)
CCSc1nnc(NC(=O)c2ccco2)s1	none
N/C(=N\OC(=O)c1ccccc1)c1ccccn1	none
Nc1cc2c3ccccc3ccc2c2ccccc12	none
CC(=O)c1c(NCCc2ccccc2)nc(=S)n(-c2ccccc2)c1C	TAAR1 agonist 49.7 | TAAR1 ag confirm 70.6 | Ga16 ag counter 18.1 | TAAR1 desens inactive | Ga16 nonsel ant inactive
O=C(c1cc(-c2ccccc2)on1)N1CCc2ccccc2C1	TAAR1 agonist 48 | TAAR1 ag confirm inactive | Ga16 ag counter inactive | TAAR1 desens inactive | Ga16 nonsel ant inactive
NC(Cc1ccc(C(F)(F)F)cc1)c1csc(Nc2ccc(C(=O)NCCCO)cn2)n1 (configuration not stated)	none (no result: Beta2AR agonist)
C[C@@H]1CN([C@@H](C)CO)C(=O)c2cc(Br)cnc2O[C@H]1CN(C)C(=O)CN1CCOCC1	none (no result: Beta2AR agonist)
Cc1nnn(-c2nonc2N)c1C(=O)NNC(=O)c1ccc(Cl)c(Cl)c1	TAAR1 agonist 55 | TAAR1 ag confirm 72 | Ga16 ag counter inactive | TAAR1 desens inactive | Ga16 nonsel ant inactive
COCCSc1nnc(NC(=O)C2CC(=O)N(C3CCCC3)C2)s1 (configuration not stated)	none
OCC1COC(c2ccccc2)=N1 (configuration not stated)	TAAR1 agonist 38.6 (no result: Beta2AR agonist, MC4R antagonist, HTR2A ag, MC4R barr agon) | TAAR1 ag confirm inactive | Ga16 ag counter inactive | TAAR1 desens inactive | Ga16 nonsel ant inactive
CCCOc1nc2c(c(=O)n(C)c(=O)n2C)n1CCC	none
O=C(NCCc1ccccc1)C(=O)NCC1CCCN1S(=O)(=O)c1ccccc1 (configuration not stated)	TAAR1 agonist 59, TAAR1 antag 76 | TAAR1 ag confirm 85 | Ga16 ag counter inactive | TAAR1 desens 80 | Ga16 nonsel ant 38
CN(CC(=O)Nc1cccc(S(=O)(=O)NC2=NCCC2)c1)Cc1cccc(F)c1	none
Cc1cc(C)c2nc(N3CCN(C)CC3)c(C#N)cc2c1	TAAR1 agonist 49.3 | TAAR1 ag confirm 53.6 | Ga16 ag counter inactive | TAAR1 desens inactive | Ga16 nonsel ant inactive
CC(=O)Nc1c(Cl)c2c(c(Cl)c1Br)-c1ccc(Cl)cc1C2	none
O=c1c(O)c(-c2cccs2)oc2ccc(Cl)cc12	TAAR1 agonist 292, TAAR1 antag 110 | TAAR1 ag confirm 152 | Ga16 ag counter 152 | TAAR1 desens 89 | Ga16 nonsel ant 85
COc1cccc(/C=N/NC(=S)NC2CC3CCC2C3)c1OC (configuration not stated)	none
COc1cccc(Cn2cccc(NC(=O)NC3CCCCC3)c2=O)c1	TAAR1 agonist 50.8 | TAAR1 ag confirm inactive | Ga16 ag counter 17.0 | TAAR1 desens inactive | Ga16 nonsel ant inactive
O=C(CSc1nc(=O)n2cc(Cl)ccc2n1)NCCc1ccccc1	TAAR1 agonist 50.0 | TAAR1 ag confirm 68.3 | Ga16 ag counter inactive | TAAR1 desens inactive | Ga16 nonsel ant inactive
CCOc1ccc(-c2c(C(=O)N/N=C/c3ccoc3)nnn2-c2nonc2N)cc1	TAAR1 agonist 91.7 | TAAR1 ag confirm 66.1 | Ga16 ag counter 28.9 | TAAR1 desens inactive | Ga16 nonsel ant inactive
Cc1cc(C)c2c(=O)n(CC(=O)NC3CCCC3)sc2n1	TAAR1 agonist 57.1 | TAAR1 ag confirm 62.4 | Ga16 ag counter 34.4 | TAAR1 desens 59.3 | Ga16 nonsel ant 39.1
O=C1C(Cl)=C(NCC2CCCO2)C(=O)N1CCc1ccccc1 (configuration not stated)	TAAR1 agonist 74.2 | TAAR1 ag confirm 51.5 | Ga16 ag counter inactive | TAAR1 desens inactive | Ga16 nonsel ant inactive
C[C@H]1CN([C@@H](C)CO)C(=O)CCCn2cc(nn2)CO[C@@H]1CN(C)S(=O)(=O)c1ccc(Oc2ccccc2)cc1	none (no result: Beta2AR agonist)
COC(=O)c1ccsc1NC(=O)CN1CCN(c2ncccn2)CC1	none
COc1ccc(C=CC(=O)c2ccc([N+](=O)[O-])cc2)cc1	none
COc1ccc(CC2(CO)CCN(Cc3ccncc3)CC2)cc1	none
